# Screens from PubChem.
# In the library only some 1.4% were active in any assay of this set; here they are far more common.
# Calpain2 inh = blocks pig calpain II enzyme activity | purified calpain II, fluorogenic peptide substrate, 30 min | inhibition, % at 16 µM | actives 0.37% (n = 220,000);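 active = inhibition above about 50%, limit read from the data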
# FXIIa inh = factor XIIa (human) inhibition; inhibition, % at 5 µM; actives 0.3% (n = 220,000); purified FXIIa, Boc-QGR-AMC fluorogenic substrate, 2 h; in the data active = inhibition above about 40%;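 also: 0% = enzyme with no compound and 100% = blank without enzyme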
# Target sequence (P00748 20-372 limits assumed): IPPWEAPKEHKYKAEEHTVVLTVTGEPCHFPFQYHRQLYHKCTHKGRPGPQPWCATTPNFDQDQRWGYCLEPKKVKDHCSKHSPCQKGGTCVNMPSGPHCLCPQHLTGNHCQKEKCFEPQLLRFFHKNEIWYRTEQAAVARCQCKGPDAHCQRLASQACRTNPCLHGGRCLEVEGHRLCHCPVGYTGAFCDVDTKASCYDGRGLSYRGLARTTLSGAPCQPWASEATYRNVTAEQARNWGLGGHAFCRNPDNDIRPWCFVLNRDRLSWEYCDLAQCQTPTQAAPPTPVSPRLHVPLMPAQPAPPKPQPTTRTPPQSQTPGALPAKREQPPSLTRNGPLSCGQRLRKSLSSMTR
# Target sequence (P00748 373-615 limits assumed): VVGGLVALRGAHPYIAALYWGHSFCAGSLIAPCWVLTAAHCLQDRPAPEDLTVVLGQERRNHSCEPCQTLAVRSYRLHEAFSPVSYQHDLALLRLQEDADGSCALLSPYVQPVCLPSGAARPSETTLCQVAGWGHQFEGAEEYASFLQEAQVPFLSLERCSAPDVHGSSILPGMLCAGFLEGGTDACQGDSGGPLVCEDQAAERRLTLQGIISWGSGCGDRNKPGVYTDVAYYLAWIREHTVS
# hK5 inh = inhibitors of human kallikrein 5; recombinant hK5, fluorogenic AMC substrate cleavage; inhibition, % at 5 µM; actives 0.59% (n = 210,000); AID 873;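 active = inhibition of 40% or more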;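 also: 0% = enzyme controls without compound and 100% = no-enzyme blanks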
# FXIa inh 1536 = factor XIa (human) inhibition; inhibition, % at 5 µM; purified FXIa, Boc-Glu-Ala-Arg-AMC fluorogenic substrate; AID 798; actives 0.14% (n = 220,000); P03951;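 active = inhibition of at least 40%; inactive = inhibition below 40%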;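 also: fluorescence of freed AMC excited at 355 nm; 0% = enzyme without compound and 100% = no enzyme blank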
# thrombin 1536 = thrombin (human) inhibition; P00734; alpha-thrombin, Boc-VPR-AMC fluorogenic substrate cleavage; actives 0.26% (n = 220,000); inhibition, % at 5 µM;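 active = inhibition at or above 40%; inactive = inhibition below 40%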;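 also: 0% = enzyme with no compound and 100% = wells without enzyme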
#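 System – human alpha-thrombin · Medium – pH 7.5 Tris (50 mM) with NaCl 150 mM, Tween 20 0.05% · Compound – single-point dosing at 5 µM, 0.2% DMSO · Incubation – enzyme reaction carried out at room temperature · Technique – fluorescence of released AMC, ex 355 nm, em 460 nm · Read-out basis – % inhibition of thrombin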
# Active calls of the source: *; nt = not tested or not shown.
SMILES,Calpain2 inh,FXIIa inh,hK5 inh,FXIa inh 1536,thrombin 1536
CCCCSc1nnc2c(n1)OC(C(=O)c1ccccc1)Nc1ccccc1-2 (stereo unspecified),65*,21,-15,6,11
COc1cc(/C=N/NC(=O)CN(Cc2ccco2)S(=O)(=O)c2ccccc2)ccc1O,-16,8,-20,-5,-9
CCc1ccc(C2CC(c3ccccc3)Nc3nc(N)nn32)cc1 (stereo unspecified),11,12,9,10,5
Cc1nc(N2CCN(Cc3ccc4c(c3)OCO4)CC2)nc2c1C(=O)CC(c1ccco1)C2 (stereo unspecified),67*,-12,-1,-13,-1
O=C(COC(=O)c1ccc([N+](=O)[O-])s1)Nc1cccc(S(=O)(=O)NC2=NCCCCC2)c1,0,6,2,6,45*
Cc1ccc2cc(CN(C(=O)c3cccs3)c3ccccc3)c(=O)[nH]c2c1,9,74*,62*,25,18
COc1cc(OC)cc(C(=O)N2CCC(C(=O)Nc3ccc4c(c3)OCCO4)CC2)c1,16,8,-5,6,-2
CC(Sc1nnc(-c2ccco2)o1)C(=O)NCCC1=CCCCC1 (stereo unspecified),30,21,47*,28,nt
Cc1nc(SCC(=O)NC2CCCCC2)[nH]c(=O)c1C,18,7,0,-1,-1
O=C(O)C1CCN(c2ccc(Cl)nn2)CC1,-32,9,1,-2,55*
CCC(=O)n1nc(-c2ccccc2)nc1NCc1ccccc1,11,9,-4,0,nt
COc1ccc(/C=N\NS(=O)(=O)c2ccc(Cl)cc2)cc1COc1ccccc1[N+](=O)[O-],19,19,47*,8,85*
O=C(CCn1c(=O)c2ccccc2n(CC(=O)NC2CCCC2)c1=O)NCc1ccco1,-8,24,-9,14,3
Cc1nn(-c2ccccc2)c(Cl)c1CN(C(=O)CCl)c1ccc(Cl)cc1,27,17,45*,8,19
Cc1cc2cc(CNC(=S)NC3CCCCC3)ccc2[nH]1,87*,11,5,-2,-5
COc1cccc(CC(=O)Nc2ccc(S(=O)(=O)Nc3nc(C)cc(C)n3)cc2)c1,-11,-6,-18,-5,1
N#C/C(=N\Nc1ccccc1)C(N)=S,9,107*,27,35,38
CC1(C)CC(=O)C(C=Nc2ccccc2C(=O)O)=C(O)C1,-52,13,12,1,0
Cc1ccccc1/C=C1\SC(=S)N(/N=C/c2cc([N+](=O)[O-])ccc2O)C1=O,-87,13,5,2,56*
COc1ccc(/C=N/NC(=O)c2sc3nc(C)cc(C)c3c2N)cc1,-53,87*,48*,27,42*
Cc1ccc(C)c2[nH]c(=O)c(CN(CCN3CCOCC3)Cc3nnnn3CC3CCCO3)cc12 (stereo unspecified),-44,5,0,-3,-6
CCNC1=C(Cl)C(=O)c2ccccc2C1=O,50*,5,-14,3,-4
Cc1ccc2c(c1)nnn2C1CCN(S(=O)(=O)c2ccc(C(=O)N(C)C)cc2)CC1,-9,4,-14,-3,0
COC(=O)C1CCN(CC(=O)Nc2ccc(OC)c(Cl)c2)CC1,1,-6,-4,-4,-10
CCOC(=O)N1CCN(C(=O)CCNS(=O)(=O)c2ccc3c(c2)c(=O)n(C)c(=O)n3C)CC1,-46,11,2,-5,14
SMILES,Calpain2 inh,FXIIa inh,hK5 inh,FXIa inh 1536,thrombin 1536
CCN(c1ccccc1)S(=O)(=O)c1ccc(OC)c(NC(=O)C2CC(=O)N(Cc3ccccc3)C2)c1 (stereo unspecified),-14,2,-2,-4,-5
CC1CCN(CC(=O)Nc2ccc(N3CCCCCC3)cc2)CC1,13,3,0,-6,2
Cn1nc(C(F)(F)F)c2cc(NC(=O)OCc3ccc(F)cc3)sc21,90*,3,-6,-6,-5
CC1=C(C(=O)Nc2ccccc2)C(c2ccc(O)cc2)N2C(=O)CSC2=N1 (stereo unspecified),7,16,37,7,43*
COc1ccc(NC(=O)COC(=O)C23CC4CC(CC(Cl)(C4)C2)C3)c(OC)c1,21,12,-1,0,-3
CCCNC(=O)N1CCN(c2ncccn2)CC1,20,19,61*,17,24
CC(=O)c1ccc(NC(=S)Nc2cccc3cnccc23)cc1,11,11,13,65*,19
Cn1nc([N+](=O)[O-])nc1Oc1ccc(C(C)(C)C)cc1,-2,7,-3,4,-9
CCN=C1SCC(=O)N1c1ccc(OC)cc1,9,11,44*,7,14
C/C(N)=C(/C#N)C(=O)COC(=O)[C@@H](NC(=O)c1ccccc1Cl)C(C)C,-12,8,-2,-7,-25
O=C(Nc1ccccc1)N1CCN(c2ncccn2)CC1,-48,13,-11,0,-6
CC(=O)c1c(NCCc2ccccc2)nc(=S)n(-c2ccccc2)c1C,31,10,0,-6,-16
CCCC(=O)n1nc(-c2ccc(C)cc2)nc1NCc1ccco1,-12,3,nt,-2,58*
CC(C)(C)NC(=O)c1cc([N+](=O)[O-])ccc1N1CCCCC1,17,3,63*,6,73*
CC(NC(=S)Nc1ccccc1C(F)(F)F)C1CC2CCC1C2 (stereo unspecified),27,-4,-17,7,1
COc1ccc(N2C(=O)C(Cl)=C(N3CCCC(C)C3)C2=O)cc1 (stereo unspecified),41,57*,2,44*,4
c1cncc(-c2nc3ccccc3o2)c1,nt,-8,-13,-8,0
O=[N+]([O-])c1cccc(/C=N\N=C2c3ccccc3-c3ccccc32)c1O,61*,28,-10,22,5
O=C(O)CC12CSc3[nH]c(=O)sc3C1c1ccccc1OC2=O (stereo unspecified),54*,15,0,3,7
O=C(NCC(c1cccnc1)N1CCN(c2ccccc2)CC1)OCc1ccccc1 (stereo unspecified),-11,17,1,5,2
CCN(CC)S(=O)(=O)c1cccc(NC(=O)/C=C/c2ccc([N+](=O)[O-])cc2)c1,19,7,-8,5,-3
CCOC(=O)C(CC)(CCC(=O)OC)c1csc(Nc2ccccc2O)n1 (stereo unspecified),23,21,19,21,66*
C[C@@H](C(=O)N[C@H](C(=O)O)c1ccccc1)n1nnc2ccccc2c1=O,12,2,-1,-3,-3
COc1cc(CCC(=O)Nc2cccc(C(F)(F)F)c2)cc(OC)c1OC,19,2,10,4,41*
CCOC(=O)c1c(NC(=O)CSc2nc3ccccc3c(=O)n2-c2ccccc2)sc(C(C)=O)c1C,-47,13,-17,5,-4
